Reference: ChEMBL document CHEMBL3232816, “Substituted E-3-(3-indolylmethylene)1,3-dihydroindol-2-ones with antiproliferative activity. Study of the effects on HL-60 leukemia cells” (2014)
Structures can show the parent of a compound that is named as a salt.

How the values were obtained:
Assay type in all cases: functional
[1] = Cytotoxicity against human leukemia cells after 48 hrs; details: for GI50 / TGI: Leukemia cell
Procedure, shortened: (§1)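 NCI 60-line panel. Compounds were dissolved in DMSO and tested at five 10-fold dilutions, the highest 10^-4 M (10^-3 M where footnoted), over 48 h of incubation. The readouts were GI50, TGI and LC50 in μM, with the panel mean also given. Only compounds passing a 10^-5 M single-dose prescreen were tested; some were repeated and averaged over two experiments.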

[2] = Cytotoxicity against human NSCLC cells after 48 hrs; procedure, shortened: as §1
[3] = Cytotoxicity against human colon cancer cells after 48 hrs; details: Cancer cell lines; for CC50: read-out: LC50 (the source's name); procedure, shortened: as §1
[4] = Cytotoxicity against human melanoma cells after 48 hrs; details: Melanoma cell; procedure, shortened: as §1
[5] = Cytotoxicity against human ovarian cancer cells after 48 hrs; details: Cancer cell lines; procedure, shortened: as §1
[6] = Cytotoxicity against human renal cancer cells after 48 hrs; details: Cancer cell lines; procedure, shortened: as §1
[7] = Cytotoxicity against human prostate cancer cells after 48 hrs; details: Cancer cell lines; for CC50: read-out: LC50 (the source's name); procedure, shortened: as §1
[8] = Cytotoxicity against human breast cancer cells after 48 hrs; details: Cancer cell lines; for CC50: read-out: LC50 (the source's name); procedure, shortened: as §1
[9] = Cytotoxicity against human CNS cancer cells after 48 hrs; details: Cancer cell lines; for CC50: read-out: LC50 (the source's name); procedure, shortened: as §1

SMILES | GI50 [1] [µM] | TGI [1] [µM] | GI50 [2] [µM] | TGI [2] [µM] | GI50 [3] [µM] | TGI [3] [µM] | CC50 [3] [µM] | GI50 [4] [µM] | LC50 [4] [µM] | TGI [4] [µM] | GI50 [5] [µM] | LC50 [5] [µM] | TGI [5] [µM] | GI50 [6] [µM] | TGI [6] [µM] | GI50 [7] [µM] | TGI [7] [µM] | GI50 [8] [µM] | TGI [8] [µM] | GI50 [9] [µM] | further results
O=C1Nc2ccc(O)cc2/C1=C\c1c(Cl)n(CCc2ccccc2)c2ccccc12 | 3.39 | 77.6 | 7.08 | 50.1 | 9.77 | 33.9 | 72.4 | 7.08 | 74.1 | 28.2 | 9.12 | 95.5 | 64.6 | 9.33 | 55 | 6.76 | 47.9 | 3.98 | 25.1 | 10.5 | LC50 [6]: 95.5 µM; TGI [9]: 52.5 µM; CC50 [9]: 95.5 µM
COc1c(/C=C2/C(=O)Nc3ccccc32)c2ccccc2n1-c1ccccc1 | 0.52 | 2.63 | 2.14 | 8.32 | 1.05 | 3.24 | 7.94 | 1.48 | 10.5 | 3.98 | 1.38 | 15.8 | 4.07 | 1.12 | 4.07 | 1.12 | 3.47 | 1.23 | 4.47 | 2.19 | LC50 (concentration giving 50% net cell kill) [1]: 50.1 µM; LC50 [2]: 27.5 µM; LC50 [6]: 13.2 µM; CC50 [7]: 19.1 µM; CC50 [8]: 27.5 µM; TGI [9]: 8.51 µM; CC50 [9]: 30.9 µM
COc1ccc2c(c1)/C(=C\c1c(Cl)n(C/C=C/c3ccccc3)c3ccccc13)C(=O)N2 | 2 |  | 2.24 | 37.1 | 1.32 | 21.9 |  | 2.4 |  | 38.9 | 2.09 |  | 41.7 | 1.91 | 30.2 | 2.09 | 16.2 | 1.86 | 36.3 | 2.04 | 
COc1ccc2c(c1)/C(=C\c1c(OC)n(-c3ccccc3)c3ccccc13)C(=O)N2 | 0.76 | 4.47 | 2.51 | 17.4 | 1.74 | 11 | 42.7 | 2.4 | 50.1 | 17 | 2 | 66.1 | 17.4 | 2.29 | 17.4 | 2.63 | 13.2 | 0.63 | 7.24 | 0.98 | LC50 (concentration giving 50% net cell kill) [1]: 58.9 µM; LC50 [2]: 63.1 µM; LC50 [6]: 63.1 µM; CC50 [7]: 52.5 µM; CC50 [8]: 47.9 µM; TGI [9]: 9.55 µM; CC50 [9]: 38.9 µM
CC[C@]1(O)C[C@H]2CN(CCc3c([nH]c4ccccc34)[C@@](C(=O)OC)(c3cc4c(cc3OC)N(C=O)[C@H]3[C@@](O)(C(=O)OC)[C@H](OC(C)=O)[C@]5(CC)C=CCN6CC[C@]43[C@@H]65)C2)C1 [VINCRISTINE SULFATE] | 0.1 |  | 0.25 |  | 0.1 |  |  | 0.16 |  |  | 0.32 |  |  | 0.32 |  | 0.13 |  | 0.32 |  | 0.13 | 
O=C1Nc2ccc(Cl)cc2/C1=C\c1c(Cl)n(CCCc2ccccc2)c2ccccc12 | 2.88 | 81.3 | 2.24 | 8.91 | 1.95 | 5.62 | 19.1 | 2.04 | 35.5 | 5.75 | 2.45 | 60.3 | 23.4 | 1.86 | 9.77 | 2 | 6.46 | 2.19 | 9.12 | 2.82 | LC50 [2]: 28.8 µM; LC50 [6]: 17.8 µM; CC50 [7]: 34.7 µM; CC50 [8]: 42.7 µM; TGI [9]: 10.2 µM; CC50 [9]: 50.1 µM
COc1cc2c(cc1C)NC(=O)/C2=C/c1c(Cl)n(Cc2cc(OC)c(OC)c(OC)c2)c2cc(C)c(OC)cc12 | 3.24 | 42.7 | 11 | 66.1 | 16.6 |  |  | 25.1 |  |  | 30.9 |  |  | 38.9 |  | 5.5 | 87.1 | 10 |  | 49 | 
COc1c(/C=C2/C(=O)Nc3ccc(Cl)cc32)c2ccccc2n1-c1ccccc1 | 2.34 | 8.91 | 9.55 | 24.6 | 6.31 | 25.7 | 60.3 | 5.62 | 51.3 | 18.2 | 8.51 | 66.1 | 24 | 8.51 | 21.9 | 9.33 | 24 | 4.27 | 13.8 | 5.25 | LC50 (concentration giving 50% net cell kill) [1]: 58.9 µM; LC50 [2]: 57.5 µM; LC50 [6]: 51.3 µM; CC50 [7]: 60.3 µM; CC50 [8]: 52.5 µM; TGI [9]: 19.1 µM; CC50 [9]: 52.5 µM
